Experimental data gathered from unrelated publications.
Lines come from different studies, so protocols differ.
Target: Cannabinoid receptor 1 (CNR1, Homo sapiens, UniProt P21554)

| Compound | test | conditions | quantity | result |
| --- | --- | --- | --- | --- |
| CCCCCc1cc(O)c2c(c1)OC(C)(C)[C@@H]1CC=C(C)[C@H](O)[C@@H]21 | ligand displacement, radioligand | cell membranes | Ki | 31 nM |
| CCCCCn1nc(C(=O)N[C@H](C(N)=O)C(C)C)c2ccccc21 | calcium signal, agonist | – | EC50 | 3.63 nM |
| CCOC(=O)C(CC)(CCCSCCOCCOCCOCCNC(=O)OC(C)(C)C)NC(=O)c1ccc(C2CC2)c(Cc2ccc(F)cc2)n1 (centres unmarked) | ligand displacement, radioligand | cell membranes | Ki | 589 nM |
| CCCCC/C=C\C/C=C\C/C=C\C/C=C\CCCC(=O)N[C@H](C)CO | ligand displacement, radioligand | cell membranes | Ki | 19.8 nM |
| O=C(c1ccc2c(c1)c1ccccc1n2CCN1CCOCC1)c1cc2ccccc2[nH]1 | ligand displacement, radioligand | cell membranes | Ki | 1200 nM |
| CCOC(=O)[C@](CC)(CCC[S+]([O-])CCOCCOCCNC(=O)OC(C)(C)C)NC(=O)c1ccc(C2CC2)c(Cc2ccc(F)cc2)n1 (some centres unmarked) | ligand displacement, radioligand | cell membranes | Ki | 326 nM |
| CCCc1cc(O)c2c(c1)OC(C)(C)[C@@H]1CCC(C)=C[C@@H]21 | ligand displacement, radioligand | cell membranes | Ki | 22 nM |
| CC1(C)C(C(=O)c2cn(CCCCCF)c3ccccc23)C1(C)C | GTPγS binding, agonist, radiometric | cell membranes | EC50 | 159 nM |
| CCOC(=O)C(CCCOC)NC(=O)c1ccc(C2CC2)c(Cc2ccc(F)cc2)n1 (centres unmarked) | ligand displacement, radioligand | cell membranes | Ki | 99 nM |
| CC/C(=C(\c1ccc(O)cc1)c1ccc(OCCN(C)C)cc1)c1ccccc1 | cAMP, antagonist | – | Kb | 1600 nM |
| CCCCCc1cc(O)c(C/C=C(\C)CCC=C(C)C)c(O)c1C(=O)O | ligand displacement, radioligand | cell membranes | Ki | 4530 nM |
| CCOC(=O)C(CC)(CCCSCCOCCOCCNc1ccc([N+](=O)[O-])c2nonc12)NC(=O)c1ccc(C2CC2)c(Cc2ccc(F)cc2)n1 (racemic) | ligand displacement, radioligand | cell membranes | Ki | 383 nM |
| C/C(N)=N\C(=N/S(=O)(=O)c1ccc(C(F)(F)F)cc1)N1C[C@H](c2ccccc2)C(c2ccc(Cl)cc2)=N1 | ligand displacement, radioligand | – | Ki | 1.2 nM |
| CCCCCc1cc(O)c(C/C=C(\C)CCC2OC2(C)C)c(O)c1 (centres unmarked) | ligand displacement, radioligand | cell membranes | Ki | > 10000 nM |
